This is a sample that favours compounds with a hit; in the whole collection about 3% have one here.
ABHD5-PLIN5 inh – ABHD5-PLIN5 protein interaction inhibition | Q00G26+Q8WTS1 | Split G. princeps luciferase complementation, luminescence, 4 h | hit rate 0.78% among 360,000 | inhibition, % at 4 µM;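 active means inhibition above the mean inhibition across every tested compound plus 3 SD, cut at about 22% in these data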
MC4R ag barr – human MC4R agonism via beta-arrestin; P32245; U2OS MC4R beta-arrestin complementation, luminescence; percent of melanotan II response, DMSO zero; activation, % at 8.9 µM; hit rate 0.98% among 360,000;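 active means activation above a per-plate cutoff, the mean activation of sample wells on that plate plus 3 SD, cut at about 8% in these data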
MC4R antag cAMP – antagonists of human melanocortin 4 receptor (MC4R). MC4R-expressing cells, MTII-stimulated cAMP, LANCE TR-FRET. inhibition, % at 6.5 µM. hit rate 0.48% among 360,000. AID 540295;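 active means inhibition above its plate's cutoff, the mean of tested wells on that plate plus 3 SD, cut at about 29% in these data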
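Material: U2OS-MC4R stable cell line | Reagent: Melanotan II challenge after compound preincubation | Doses: One concentration, 6.5 µM nominal | Incubation: 30-min compound preincubation, 1-h Melanotan II challenge, 1-h detection, room temperature | Signal: TR-FRET cAMP assay | Replicates: One well per compound, no replicates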
B2AR ag – agonists of human beta-2 adrenergic receptor inducing internalization; P07550; Am2.2-beta2AR cells, FAP receptor internalization, flow cytometry; response, % (no concentration beside the values); hit rate 0.43% among 340,000; AID 504454;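 active means response above a set limit, near 3 SD of response in nonfluorescent compounds, cut at about 42% in these data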
Target sequence (P07550 whole entry, looked up): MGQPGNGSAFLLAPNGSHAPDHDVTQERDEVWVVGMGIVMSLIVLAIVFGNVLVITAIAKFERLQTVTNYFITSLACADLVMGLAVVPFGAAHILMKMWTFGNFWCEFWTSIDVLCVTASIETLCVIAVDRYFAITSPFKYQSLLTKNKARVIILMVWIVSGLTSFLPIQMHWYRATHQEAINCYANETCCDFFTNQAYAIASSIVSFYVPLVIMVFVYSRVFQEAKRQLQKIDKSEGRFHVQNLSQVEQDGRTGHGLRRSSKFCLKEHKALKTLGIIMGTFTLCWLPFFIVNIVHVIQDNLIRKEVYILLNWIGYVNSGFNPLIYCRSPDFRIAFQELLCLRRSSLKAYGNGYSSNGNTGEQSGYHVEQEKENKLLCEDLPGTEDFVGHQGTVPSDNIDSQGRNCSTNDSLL
PfGluPho inh – PfG6PD (Plasmodium falciparum) enzyme inhibition | PfGluPho enzyme, NADPH resazurin-diaphorase fluorescence | inhibition, % at 20 µM | hit rate 0.78% among 350,000;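 active means inhibition reaching at least a set limit at 20 µM in the primary screen, cut at about 59% in these data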
Beta2AR ag CP1 – human beta-2 adrenergic receptor agonism, cherry pick | shares compounds with B2AR ag | Am2.2-beta2AR cells, FAP surface receptor, flow cytometry; stronger effect = lower value | percent response (surface receptor), % at 10 µM | hit rate 25% among 1,100 | AID 540358;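 active means surface receptor percent response at or below 58%, roughly 3 SD from nonfluorescent compounds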
B2AR FAP counter – counter-screen for beta-2AR agonists: fluorescence in Am2.2 cells. calls only at 10 µM. 1,100 tested, under 10 active. AID 588765. FAP fluorogen flow cytometry, fluorescence counterscreen; stronger effect = lower value. shares compounds with B2AR ag;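 active means percent response below a set limit in fluorescence channel 1 and below 50% in channel 8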
Of the large screens only hits and unclear results are named; the others gave an inactive call (follow-up assays come after a bar, where shown).

CN1CCc2c(sc3nc(SCC(=O)N4CCCCC4)n(-c4ccccc4)c(=O)c23)C1	B2AR ag 60.8 | B2AR FAP counter inactive
O=C(COc1ccccc1/C=C1\SC(=O)NC1=O)Nc1ccccc1	none
CCN(CC)CCCNc1ccc(-c2nnc(-c3ccc(OCC(C)C)cc3)o2)cn1	B2AR ag 48.1 | Beta2AR ag CP1 inactive | B2AR FAP counter inactive
COc1ccc(CC(=O)Nc2cccc(-c3nnc(-c4ccc(C)cc4)o3)c2)cc1OC	B2AR ag 49.5 | Beta2AR ag CP1 inactive | B2AR FAP counter inactive
Cc1c(NC(=S)N/C(=N/S(=O)(=O)c2ccc(Cl)cc2)c2ccccc2)c(=O)n(-c2ccccc2)n1C	none
CN1CCCC(CC2c3ccccc3Sc3ccccc32)C1 (centres undefined)	none | Beta2AR ag CP1 inactive | B2AR FAP counter inactive
CCCc1nc2sc3ccccc3c(=O)c2c(=O)n1Cc1ccc(OC)cc1	none
O=C(CC(C(=O)O)c1ccc(F)cc1)c1ccc(Cl)cc1 (centres undefined)	none
CC(C)=CCC(C)(C)C1OCCN1C(=O)c1ccccc1 (centres undefined)	B2AR ag 61.7 | Beta2AR ag CP1 21.6 | B2AR FAP counter inactive
Cn1c(CNC(=O)c2ccco2)nnc1SCC(=O)Nc1ccc(Cl)cc1	none
COCC1CCCCN1Cc1cn[nH]c1-c1ccc2cc(OC)ccc2c1 (centres undefined)	none
CC(C)(C)C1CCC(=NOC(=O)c2ccc(F)cc2)CC1 (centres undefined)	none
CCCn1nnnc1NCc1ccccc1C	none
O=Nc1c(O)n(Cc2ccccc2)c2ccccc12	none
Clc1ccccc1C(c1ccccc1)(c1ccccc1)n1ccnc1	B2AR ag 51.5 | Beta2AR ag CP1 29.9 | B2AR FAP counter inactive
CCCCCN(C(=O)CCC(=O)OCC(=O)N(CC)C1CCCCC1)c1c(N)n(CCCC)c(=O)[nH]c1=O	none
COc1ccc(CNC(=O)Nc2nc(C(N)Cc3ccc(Cl)cc3)cs2)cc1 (centres undefined)	none (no result: B2AR ag, PfGluPho inh)
COc1ccc(-c2cc(=O)oc3c(C)c(O)ccc23)cc1	none
O=C(Nc1cccc(S(=O)(=O)NC2=NCCC2)c1)c1ccc(=O)[nH]c1	none
CC(C)c1ccc(C(=O)NCCCN2CCN(CCCNC(=O)c3ccc(C(C)C)cc3)CC2)cc1	B2AR ag 46.4 | Beta2AR ag CP1 inactive | B2AR FAP counter inactive
CC(=O)c1ccc(Nc2nc(C(N)Cc3ccc(C(F)(F)F)cc3)cs2)cc1 (centres undefined)	none (no result: B2AR ag, PfGluPho inh)
NC(c1ccccc1)c1csc(NC(=O)Nc2ccc(OC(F)(F)F)cc2)n1 (centres undefined)	none (no result: B2AR ag, PfGluPho inh)
COc1ccc(C(=O)CCC(=O)Nc2ccc(N3CCCCC3)cc2)cc1OC	B2AR ag 72.3 | Beta2AR ag CP1 inactive | B2AR FAP counter inactive
Cc1ccc(NC2CNC(=O)NC2=O)cc1C (centres undefined)	none
Nc1c(Cl)cnn(-c2ccccc2)c1=O	none | Beta2AR ag CP1 inactive | B2AR FAP counter inactive
Cc1cc(CN(C)C(=O)CC2C(=O)NCCN2Cc2ccc(-c3ccccc3)cc2)on1 (centres undefined)	B2AR ag 46.1 | Beta2AR ag CP1 inactive | B2AR FAP counter inactive
O=C(NCC(c1ccco1)N1CCN(c2ccc(F)cc2)CC1)C1CCCCC1 (centres undefined)	none
CC1=C(C#N)C(c2cn(-c3ccccc3)nc2-c2cccs2)C(C#N)=C(C)N1	B2AR ag 108.4 | Beta2AR ag CP1 12.6 | B2AR FAP counter inactive
CC(COc1ccccc1)NC(C)C(O)c1ccc(O)cc1 (centres undefined)	none | Beta2AR ag CP1 inactive | B2AR FAP counter inactive
N#Cc1cc(-c2ccccc2)nnc1Oc1ccccc1Cl	B2AR ag 57.2 | Beta2AR ag CP1 18.5 | B2AR FAP counter inactive
COCCN1CCCC(CNCc2cn(C)nc2-c2ccc(Oc3ccccc3)cc2)C1 (centres undefined)	none
COc1ccc(CN2C[C@H]3CCCN3c3cc(Br)ccc3S2(=O)=O)cc1	B2AR ag 43.8 | Beta2AR ag CP1 inactive | B2AR FAP counter inactive
c1ccc(OCCCCn2cnc3ccccc32)cc1	B2AR ag 44.8 | Beta2AR ag CP1 inactive | B2AR FAP counter inactive
COc1cc2ncc(S(=O)(=O)c3ccccc3)c(N3CCCC(C)C3)c2cc1OC (centres undefined)	B2AR ag 69.4 | Beta2AR ag CP1 9.0 | B2AR FAP counter inactive
O=S(=O)(c1ccccc1)c1cnc(-c2ccccc2)nc1N1CCCC1	none
N#C/C(=N\Nc1ccccc1F)c1nc(-c2ccccc2)cs1	none
CC(Sc1nc(-c2ccccc2)cc(C(F)(F)F)n1)C(=O)N1CCCCC1 (centres undefined)	B2AR ag 99.0 | Beta2AR ag CP1 10.5 | B2AR FAP counter inactive
Cc1ccc(C(=O)NCC(=O)OCC(=O)c2cc(C)n(Cc3ccco3)c2C)cc1	none
CC(C)N(Cc1nccn1C)C(=O)CC1C(=O)NCCN1Cc1ccc(F)c(F)c1 (centres undefined)	none
CCC1(CC)Cc2ccccc2C(=O)N1	none
O=c1nc(-c2ccccc2)c2ccccc2[nH]1	B2AR ag 60.4 | Beta2AR ag CP1 inactive | B2AR FAP counter inactive
CCc1ccc(/C=C2\Oc3c(ccc(O)c3CN3CCN(CCO)CC3)C2=O)cc1	none
Cc1ccc(Cn2ccc(NC(=O)c3cc4nc(-c5ccco5)cc(C(F)(F)F)n4n3)n2)cc1	B2AR ag 111.8 | Beta2AR ag CP1 7.1 | B2AR FAP counter inactive
Cc1ccc([N+](=O)[O-])cc1Nc1nc(N2CCOCC2)nc(N2CCOCC2)n1	B2AR ag 49.9 | Beta2AR ag CP1 inactive | B2AR FAP counter inactive
COC(=O)[C@]12CCCCC=C1N(Cc1ccc(Cl)cc1Cl)C(=O)[C@H](CC(=O)N1CCN(C(=O)c3ccco3)CC1)C2	none (no result: MC4R ag barr, MC4R antag cAMP, B2AR ag, PfGluPho inh)
Oc1cccc(C(=S)N2CCN(Cc3ccccc3)CC2)c1	none
COc1cc2c(cc1NC(=O)CSc1ccc(C)cc1)oc1ccccc12	none
Cc1ccc(Sc2ncccc2C(=O)NCC(c2ccc(F)cc2)N2CCOCC2)c(C)c1 (centres undefined)	B2AR ag 46.7 | Beta2AR ag CP1 inactive | B2AR FAP counter inactive
CCCn1nnc(NC(=O)/C=C/c2ccco2)n1	none
C#CCOCCOCCOCCNc1nc(N2CCOCC2)nc(N2CCN(C(=O)CCCCCCCCCCNC(=O)[C@@H](CCC(=O)O)n3cc(CCCCCN)nn3)CC2)n1	none
COc1ccc(OC)c(S(=O)(=O)N(C)CC(=O)N2CCN(c3ccc(F)cc3)CC2)c1	none | Beta2AR ag CP1 inactive | B2AR FAP counter inactive
O=C(Nc1cccc(-c2nc3cccnc3s2)c1)c1ccco1	none
C=C(C)COc1ccc(-c2n[nH]c(C)c2-c2ccc(OC)cc2)c(O)c1	MC4R ag barr 9.6, B2AR ag 53.2 | Beta2AR ag CP1 inactive | B2AR FAP counter inactive
